Assay results: ChEMBL document CHEMBL1141320, “Antioxidant flavonoid glycosides from aerial parts of the fern Abacopteris penangiana” (J Nat Prod, 2007)
The source made the active and inactive calls. The rule behind the calls is not given here.

Assay: Antioxidant activity assessed as ABTS radical scavenging activity after 15 mins by TEAC assay
Type: functional
How it was run: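 ABTS (7 mM in water) oxidized with potassium persulfate (2.45 mM final), kept dark at room temperature 16 h, diluted with water to A734 0.700 ± 0.003. Sample added to diluted ABTS•+ (0–20 µM final); A734 decrease read after 15 min. Triplicate, with solvent blanks. Percent inhibition plotted against concentration alongside Trolox standard; TEAC = Trolox concentration matching antioxidant potential of 1 mM sample.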
With COc1ccc([C@@H]2C[C@@H](O)c3c(O[C@@H]4O[C@H](CO)[C@@H](O)[C@H](O)[C@H]4O)c(C)c(O[C@@H]4O[C@H](CO)[C@@H](O)[C@H](O)[C@H]4O)c(C)c3O2)cc1 the Activity was “inactive”.
COc1ccc([C@@H]2C[C@H]3O[C@H]4[C@H](Oc5c(C)c(O)c(C)c(c53)O2)O[C@H](CO)[C@@H](O)[C@@H]4O)cc1 gave an Activity of 1.36 mM.
With COc1ccc([C@@H]2C[C@@H](O)c3c(c(C)c(O[C@@H]4O[C@H](CO)[C@@H](O)[C@H](O)[C@H]4O)c(CO)c3O[C@@H]3O[C@H](CO)[C@@H](O)[C@H](O)[C@H]3O)O2)cc1 the Activity was “inactive”.
Cc1c(O)c(C)c2c3c1O[C@@H]1O[C@H](CO)[C@@H](O)[C@H](O)[C@H]1O[C@H]3C[C@@H](c1ccc(O)cc1)O2 gave an Activity of 1.44 mM.
O=c1c(O)c(-c2ccc(O)c(O)c2)oc2cc(O)cc(O)c12 showed an Activity of 3.74 mM.
Molecule Cc1c(O[C@@H]2O[C@H](CO)[C@@H](O)[C@H](O)[C@H]2O)c(CO)c(O[C@@H]2O[C@H](CO)[C@@H](O)[C@H](O)[C@H]2O)c2c1O[C@H](c1ccc(O)cc1)C[C@H]2O has an Activity of 1.17 mM.
Work on COc1ccc([C@@H]2C[C@@H]3O[C@H]4[C@H](Oc5c(C)c(O)c(C)c(c53)O2)O[C@H](CO)[C@@H](O)[C@@H]4O)cc1 yielded an Activity of 1.1 mM.
COCc1c(O)c(C)c2c3c1O[C@@H]1O[C@H](CO)[C@@H](O)[C@H](O)[C@H]1O[C@@H]3C[C@@H](c1ccc(O)cc1)O2 gave an Activity of 1.51 mM.
With COc1ccc([C@@H]2C[C@H]3O[C@H]4[C@H](Oc5c(C)c(O[C@@H]6O[C@H](CO)[C@@H](O)[C@H](O)[C@H]6O)c(C)c(c53)O2)O[C@H](CO)[C@@H](O)[C@@H]4O)cc1 the Activity was “inactive”.
For O=c1c(O[C@@H]2O[C@H](CO)[C@@H](O)[C@H](O)[C@H]2O)c(-c2ccc(O)c(O)c2)oc2cc(O)cc(O)c12, the Activity was 1.91 mM.
With O=c1c(O[C@@H]2O[C@H](CO)[C@@H](O)[C@H](O)[C@H]2O)c(-c2ccc(O)cc2)oc2cc(O)cc(O)c12 the Activity was 1.46 mM.
Work on COCc1c(O)c(C)c2c3c1O[C@@H]1O[C@H](CO)[C@@H](O)[C@H](O)[C@H]1O[C@@H]3C[C@@H](c1ccc(OC)cc1)O2 yielded an Activity of 1.03 mM.
With Cc1c(O)c(C)c2c3c1O[C@@H]1O[C@H](CO)[C@@H](O)[C@H](O)[C@H]1O[C@@H]3C[C@@H](c1ccc(O)cc1)O2 the Activity was 1.32 mM.
